Measured values published in ChEMBL document CHEMBL3632558, “Synthesis, antimycobacterial and antibacterial activity of l-[(1R,2S)-2-fluorocyclopropyl]naphthyridone derivatives containing an oxime-functionalized pyrrolidine moiety” (2015).
Converted amounts (≈) assume the structure as drawn.

Tested on: Mycobacterium tuberculosis
Test: Antimycobacterial activity against multidrug-resistant Mycobacterium tuberculosis 6133 by alamar blue assay
Type: functional
Outline: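 Microplate Alamar Blue Assay; MIC is the lowest concentration giving ≥90% reduction in fluorescence relative to the mean of replicate bacterium-only controls. MDR strain 6133 is resistant to isoniazid and rifampicin.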

Compound	MIC90
Cc1ccc(CO/N=C2\CN(c3nc4c(cc3F)c(=O)c(C(=O)O)cn4[C@@H]3C[C@@H]3F)CC2CN)cc1 (stereo partly specified)	0.03 mg/L (≈ 0.0603 µM)
CO[C@H]1/C=C/O[C@@]2(C)Oc3c(C)c(O)c4c(O)c(c(/C=N/N5CCN(C)CC5)c(O)c4c3C2=O)NC(=O)/C(C)=C\C=C\[C@H](C)[C@H](O)[C@@H](C)[C@@H](O)[C@@H](C)[C@H](OC(C)=O)[C@@H]1C [RIFAMPIN]	> 40 mg/L
NCC1CN(c2nc3c(cc2F)c(=O)c(C(=O)O)cn3[C@@H]2C[C@@H]2F)C/C1=N\OCc1ccccc1 (stereo partly specified)	0.125 mg/L (≈ 0.259 µM)
NNC(=O)c1ccncc1 [ISONIAZID]	4 mg/L (≈ 29.2 µM)
NCC1CN(c2nc3c(cc2F)c(=O)c(C(=O)O)cn3[C@@H]2C[C@@H]2F)C/C1=N\OCc1ccc2c(c1)OCO2 (stereo partly specified)	0.054 mg/L (≈ 0.102 µM)
NCC1CN(c2nc3c(cc2F)c(=O)c(C(=O)O)cn3[C@@H]2C[C@@H]2F)C/C1=N\OCc1ccc(F)cc1 (stereo partly specified)	0.043 mg/L (≈ 0.0857 µM)
